Assay results published in article PMC2943235 (Circulation research, 2010).
Entries after “also recorded” stand apart in the source; their conditions may differ.

Experiments:
[1] = system: THP-1 cells; assay: Cholesterol efflux from THP-1 cells, with or without LXR agonist; type: cell-based, human
[2] = system: THP-1 cells; type: cell-based, human; conditions: (efflux from live cells minus fixed cells)/efflux from live cells x100%; 80 μg/ml; 4 h; compared with apoA-I
[3] = system: VCAM-1; type: cell-based, mouse; conditions: 0.75 mg/ml; TNF-α-activated SVEC4/VCAM-1 cells
Summary of the method: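 SVEC4/VCAM-1 mouse endothelial cells were washed, then given test peptide, apoA-I or HDL at 0.75 mg/ml final for 18 h. TNF-α was added in serum-free medium (10 ng/ml final) for 5 h, and luciferase activity was measured. Activity was expressed per mg cellular protein, relative to vehicle-treated cells, as means ± SEM.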

| Substance | Capacity to support (ABCA1-dependent) cholesterol efflux, in words [1] | Specificity of cholesterol efflux, in words [2] | Inhibition of VCAM-1 expression, in words [3] |
| --- | --- | --- | --- |
| EKLKAKLEELKAKLEELL- P- EKAKAALEEAKAKAEELA | very low overall capacity to support cholesterol efflux |  |  |
| EKLKAKLEELKAKLEELL- P- EKLKAKLEELKAKLEELL [ELK-2A2K2E] | exceptional capacity to support cholesterol efflux, even exceeding that of apoA-I; also recorded: very active in ABCA1-dependent cholesterol efflux | exceptional specificity |  |
| EKLKALLEKLLAKLKELL P- EKLKALLEKLLAKLKELL [ELK-2A] |  |  | most active peptide |
| EWLKELLEKLLEKLKELL- P- EWLKELLEKLLEKLKELL [ELK-1W] | modest capacity for the ABC-dependent efflux | exceptional specificity |  |
